Experimental data as given in ChEMBL document CHEMBL1148578, “Synthesis and biological evaluation of 6-(alkyn-1-yl)furo[2,3-d]pyrimidin-2(3H)-one base and nucleoside derivatives” (J Med Chem, 2006).

Legend:
Human alphaherpesvirus 3 [1] = test: Antiviral activity against Varicella-Zoster virus YS/R strain; format: functional, organism-based; settings: Human alphaherpesvirus 3, YS/R
How it was run: (§1)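 HEL cell monolayers were infected with VZV (TK⁻ strains YS/R and 07/1) for 2 h. Residual virus was then removed and medium with graded compound concentrations was added, in duplicate. After 5 days at 37 °C, cells were ethanol-fixed and Giemsa-stained, and plaques were counted microscopically.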

Human alphaherpesvirus 3 [2] = test: Antiviral activity against Varicella-Zoster virus YS strain; format: functional, organism-based; settings: Human alphaherpesvirus 3, YS
Human alphaherpesvirus 3 [3] = test: Antiviral activity against Varicella-Zoster virus 07/1 strain; format: functional, organism-based; settings: Human alphaherpesvirus 3, 07/1; how it was run: as §1
Human betaherpesvirus 5 [4] = test: Antiviral activity against human cytomegalovirus Davis strain; format: functional, organism-based; settings: Human betaherpesvirus 5, Davis
How it was run: (§2)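 Virus was removed and medium with graded compound concentrations was added, in duplicate. After 7 days at 37 °C, cells were ethanol-fixed and Giemsa-stained, and cytopathogenicity was scored microscopically.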

Human betaherpesvirus 5 [5] = test: Antiviral activity against human cytomegalovirus AD169 strain; format: functional, organism-based; settings: Human betaherpesvirus 5, AD169; how it was run: as §2
HEL = test: Cytotoxic activity against cultured human embryonic lung (HEL) cells; format: functional
How it was run: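 HEL cells were seeded at 5 × 10³/well and grown for 24 h, then exposed to graded compound concentrations for 3 days at 37 °C. MCC was the lowest concentration giving microscopically visible alteration of cell morphology.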

Row | EC50 (Human alphaherpesvirus 3 [1]) [µM] | EC50 (Human alphaherpesvirus 3 [2]) [µM] | EC50 (Human alphaherpesvirus 3 [3]) [µM] | EC50 (Human betaherpesvirus 5 [4]) [µM] | EC50 (Human betaherpesvirus 5 [5]) [µM] | Compound | CC50 (HEL) [µM] | MCC (HEL) [µM]
1 | 6.2 | > 12 | ≥ 12 | ≥ 9.3 | 7.3 | CCCCCCCCC#Cc1cc2cn([C@@H]3O[C@H](CO)[C@@H](O)[C@H]3O)c(=O)nc2o1 | 62 | 49
2 | > 175 | > 175 | > 70 | > 175 | > 175 | CCCCCCCCC#Cc1cc2cn(C)c(=O)nc2o1 | > 175 | > 175
3 | 19 | ≥ 39 | 39 | > 53 | > 133 | CCCCCCC#Cc1cc2cn([C@@H]3O[C@H](CO)[C@@H](O)[C@H]3O)c(=O)nc2o1 | > 133 | ≥ 133
4 | 21 | ≥ 43 | 34 | > 53 | > 53 | CCCCCCC#Cc1cc2cn([C@@H]3O[C@H](CO)[C@@H](O)[C@@H]3O)c(=O)nc2o1 | > 53 | 133
5 | 3.5 | > 4.6 | 4.6 | > 4.6 | > 4.6 | CCCCCCCCCCC#Cc1cc2cn([C@@H]3O[C@H](CO)[C@@H](O)[C@H]3O)c(=O)nc2o1 | 44 | 12
6 | > 87 | 217 | > 87 | 139 | > 217 | CCCCC#Cc1cc2cn(C)c(=O)nc2o1 | > 217 | ≥ 217
7 | 6.5 | 2.7 | > 13 | 7.6 | 7.4 | CCCCCCCCC#Cc1cc2cn([C@H]3C[C@H](O)[C@@H](CO)O3)c(=O)nc2o1 | 77 | 52
8 | 90 | 87 | ≥ 135 | > 150 | > 150 | CCCCC#Cc1cc2cn([C@H]3C[C@H](O)[C@@H](CO)O3)c(=O)nc2o1 | > 150 | > 150
9 | 3.7 | ≥ 11 | 11 | 12 | > 12 | CCCCCCCCC#Cc1cc2cn([C@@H]3O[C@H](CO)[C@@H](O)[C@@H]3O)c(=O)nc2o1 | > 124 | 49
10 | 5.7 | ≥ 16 | > 12 | > 12 | > 12 | CCCCCCCCCCC#Cc1cc2cn([C@@H]3O[C@H](CO)[C@@H](O)[C@@H]3O)c(=O)nc2o1 | 116 | 46
11 | 2.5 | ≥ 5.7 | ≥ 6 | > 4.8 | > 4.8 | CCCCCCCCCCC#Cc1cc2cn([C@H]3C[C@H](O)[C@@H](CO)O3)c(=O)nc2o1 | 36 | 30
12 | > 150 | > 150 | > 150 | > 150 | > 150 | CCCCCCCCCCC#Cc1cc2cn(C)c(=O)nc2o1 | > 150 | > 150
13 | 22 | 1.5 | 25 | 19 | 21 | CCCCCCC#Cc1cc2cn([C@H]3C[C@H](O)[C@@H](CO)O3)c(=O)nc2o1 | 138 | ≥ 97
14 | 23 | ≥ 89 | > 77 | 37 | 31 | CCCCCCC#Cc1cc2cn(C)c(=O)nc2o1 | > 194 | 194
15 | 63 | > 144 | > 144 | > 144 | > 144 | CCCCC#Cc1cc2cn([C@@H]3O[C@H](CO)[C@@H](O)[C@@H]3O)c(=O)nc2o1 | > 144 | > 144
16 | 52 | ≥ 113 | 144 | > 144 | > 144 | CCCCC#Cc1cc2cn([C@@H]3O[C@H](CO)[C@@H](O)[C@H]3O)c(=O)nc2o1 | > 144 | > 144
17 | – | – | – | – | – | Nc1nc2c(ncn2COCCO)c(=O)[nH]1 [ACYCLOVIR] | > 889 | > 222

Row | Compound | EC50 (Human alphaherpesvirus 3 [1]) [µM] | EC50 (Human alphaherpesvirus 3 [2]) [µM] | EC50 (Human alphaherpesvirus 3 [3]) [µM] | EC50 (Human betaherpesvirus 5 [4]) [µM] | EC50 (Human betaherpesvirus 5 [5]) [µM] | CC50 (HEL) [µM] | MCC (HEL) [µM]
18 | O=c1[nH]c(=O)n([C@H]2C[C@H](O)[C@@H](CO)O2)cc1/C=C/Br [BRIVUDINE] | ≥ 126 | 0.01 | ≥ 99 | – | – | > 150 | > 150
19 | Nc1nc2c(ncn2COC(CO)CO)c(=O)[nH]1 [GANCICLOVIR] | – | – | – | 8.7 | – | > 197 | > 197
